Active and inactive are the calls of the source. The rule behind the calls is not given here.
Tests used:
A-431 [1] = assay: Cytotoxicity against human A431 cells assessed as growth inhibition at 25 uM measured after 72 hrs by MTT assay; format: functional, cell-based
Outline: (§1)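 Log-phase cells were plated in duplicate at 2500–4000 cells/well in DMEM with 10% FBS, glutamine and antibiotics, at 37 °C under 5% CO2. Drug was added 24 h after plating from a 40 mM DMSO stock, to a final 25 μM. After 72 h exposure, MTT was read at 540 nm and % growth inhibition was calculated, with 100% meaning total growth inhibition.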

NCI-H460 = assay: Cytotoxicity against human H460 cells assessed as growth inhibition at 25 uM measured after 72 hrs by MTT assay; format: functional, cell-based; outline: as §1
SMA = assay: Cytotoxicity against mouse SMA cells assessed as growth inhibition at 25 uM measured after 72 hrs by MTT assay
A2780 [2] = assay: Cytotoxicity against human A2780 cells assessed as growth inhibition at 25 uM measured after 72 hrs by MTT assay; format: functional; outline: as §1
MIA = assay: (§2) Cytotoxicity against human MIA cells assessed as growth inhibition at 25 uM measured after 72 hrs by MTT assay; format: functional; outline: as §1
SJ-G2 = assay: Cytotoxicity against human SJ-G2 cells assessed as growth inhibition at 25 uM measured after 72 hrs by MTT assay; format: functional, cell-based; outline: as §1
SW480 [3] = assay: Cytotoxicity against human SW480 cells assessed as growth inhibition at 25 uM measured after 72 hrs by MTT assay; format: functional; details: for inhibition of growth at 25 µM: SW480, 72 h, read-out: GI; outline: as §1
HT-29 [4] = assay: Cytotoxicity against human HT-29 cells assessed as growth inhibition at 25 uM measured after 72 hrs by MTT assay; format: functional, cell-based; outline: as §1
[5] = (§3) Cytotoxicity against human BE(2)-C cells assessed as growth inhibition at 25 uM measured after 72 hrs by MTT assay; format: functional; details: read-out: GI; outline: as §1
MCF7 [6] = assay: Cytotoxicity against human MCF7 cells assessed as growth inhibition at 25 uM measured after 72 hrs by MTT assay; format: functional; details: MCF7, 72 h, read-out: GI; outline: as §1
DU-145 [7] = assay: Cytotoxicity against human DU145 cells assessed as growth inhibition at 25 uM measured after 72 hrs by MTT assay; format: functional, cell-based; outline: as §1
MCF7 [8] = assay: Cytotoxicity against human MCF7 cells assessed as growth inhibition measured after 72 hrs by MTT assay; format: functional; details: MCF7, 72 h
Outline: (§4)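 Cells in log phase were seeded in duplicate at 2500–4000 cells/well in supplemented DMEM (37 °C, 5% CO2). Drug from a 40 mM DMSO stock was added on day 0, 24 h post-plating. Read-out was MTT absorbance at 540 nm after 72 h.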

[9] = Cytotoxicity against human SJ-G2 cells assessed as growth inhibition at 100 uM measured after 72 hrs by MTT assay; format: functional; details: SJ-G2, 72 h, read-out: GI
[10] = Cytotoxicity against human BE(2)-C cells assessed as growth inhibition at 100 uM measured after 72 hrs by MTT assay; format: functional; details: read-out: GI
A2780 [11] = assay: Cytotoxicity against human A2780 cells assessed as growth inhibition at 100 uM measured after 72 hrs by MTT assay; format: functional; details: A2780, 72 h, read-out: GI
[12] = Cytotoxicity against mouse SMA cells assessed as growth inhibition at 100 uM measured after 72 hrs by MTT assay; details: read-out: GI
A-431 [13] = assay: Cytotoxicity against human A431 cells assessed as growth inhibition measured after 72 hrs by MTT assay; format: functional; details: A-431, 72 h; outline: as §4
[14] = Cytotoxicity against human SJ-G2 cells assessed as growth inhibition measured after 72 hrs by MTT assay; format: functional; details: SJ-G2, 72 h; outline: as §4
HT-29 [15] = assay: Cytotoxicity against human HT-29 cells assessed as growth inhibition measured after 72 hrs by MTT assay; format: functional; details: HT-29, 72 h; outline: as §4
[16] = Cytotoxicity against human H460 cells assessed as growth inhibition at 100 uM measured after 72 hrs by MTT assay; format: functional; details: NCI-H460, 72 h, read-out: GI
[17] = Cytotoxicity against human MIA cells assessed as growth inhibition measured after 72 hrs by MTT assay; format: functional; outline: as §4
SW480 [18] = assay: Cytotoxicity against human SW480 cells assessed as growth inhibition at 100 uM measured after 72 hrs by MTT assay; format: functional; details: SW480, 72 h, read-out: GI
[19] = Cytotoxicity against human BE(2)-C cells assessed as growth inhibition measured after 72 hrs by MTT assay; format: functional; outline: as §4
A-431 [20] = assay: Cytotoxicity against human A431 cells assessed as growth inhibition at 100 uM measured after 72 hrs by MTT assay; format: functional; details: A-431, 72 h, read-out: GI
MCF7 [21] = assay: Cytotoxicity against human MCF7 cells assessed as growth inhibition at 100 uM measured after 72 hrs by MTT assay; format: functional; details: MCF7, 72 h, read-out: GI
A2780 [22] = assay: Cytotoxicity against human A2780 cells assessed as growth inhibition measured after 72 hrs by MTT assay; format: functional; details: A2780, 72 h; outline: as §4
DU-145 [23] = assay: Cytotoxicity against human DU145 cells assessed as growth inhibition at 100 uM measured after 72 hrs by MTT assay; format: functional; details: DU-145, 72 h, read-out: GI
[24] = Cytotoxicity against human H460 cells assessed as growth inhibition measured after 72 hrs by MTT assay; format: functional; details: NCI-H460, 72 h; outline: as §4
SW480 [25] = assay: Cytotoxicity against human SW480 cells assessed as growth inhibition measured after 72 hrs by MTT assay; format: functional; details: SW480, 72 h; outline: as §4
HT-29 [26] = assay: Cytotoxicity against human HT-29 cells assessed as growth inhibition at 100 uM measured after 72 hrs by MTT assay; format: functional; details: HT-29, 72 h, read-out: GI
DU-145 [27] = assay: Cytotoxicity against human DU145 cells assessed as growth inhibition measured after 72 hrs by MTT assay; format: functional; details: DU-145, 72 h; outline: as §4
[28] = Cytotoxicity against human MIA cells assessed as growth inhibition at 100 uM measured after 72 hrs by MTT assay; format: functional; details: read-out: GI
[29] = Cytotoxicity against mouse SMA cells assessed as growth inhibition measured after 72 hrs by MTT assay
[30] = as §2; format: functional; details: read-out: GI; outline: as §1
BE(2)-C = assay: as §3; format: functional; outline: as §1

N#C/C(=C\c1ccc(Cl)c(Cl)c1)C(=O)c1c[nH]c2ccccc12
growth inhibition (GI) (A-431 [1]): inactive
growth inhibition (GI) (NCI-H460): inactive
growth inhibition (GI) (SMA): inactive
inhibition of growth at 25 µM (A2780 [2]; A2780, 72 h, read-out: GI): 32%
growth inhibition (GI) (MIA): inactive
growth inhibition (GI) (SJ-G2): inactive
inhibition of growth at 25 µM (SW480 [3]): 33%
growth inhibition (GI) (HT-29 [4]): inactive
inhibition of growth at 25 µM [5]: 33%
inhibition of growth at 25 µM (MCF7 [6]): 42%
growth inhibition (GI) (DU-145 [7]): inactive

N#C/C(=C\c1ccc(Cl)cc1)C(=O)c1ccc[nH]1
GI50 (MCF7 [8]): 27 µM
inhibition of growth at 100 µM [9]: 31%
inhibition of growth at 100 µM [10]: 31%
inhibition of growth at 100 µM (A2780 [11]): 31%
inhibition of growth at 100 µM [12]: 31%
GI50 (A-431 [13]): 52 µM
GI50 [14]: 37 µM
GI50 (HT-29 [15]): 36 µM
inhibition of growth at 100 µM [16]: 31%
GI50 [17]: 48 µM
inhibition of growth at 100 µM (SW480 [18]): 31%
GI50 [19]: 34 µM
inhibition of growth at 100 µM (A-431 [20]): 31%
inhibition of growth at 100 µM (MCF7 [21]): 31%
GI50 (A2780 [22]): 35 µM
inhibition of growth at 100 µM (DU-145 [23]): 31%
GI50 [24]: 43 µM
GI50 (SW480 [25]): 34 µM
inhibition of growth at 100 µM (HT-29 [26]): 31%
GI50 (DU-145 [27]): 61 µM
inhibition of growth at 100 µM [28]: 31%
GI50 [29]: 38 µM

COc1ccc(CNC(=O)/C(C#N)=C/c2cc3ccccc3o2)cc1
growth inhibition (GI) (A-431 [1]): inactive
growth inhibition (GI) (NCI-H460): inactive
growth inhibition (GI) (SMA): inactive
growth inhibition (GI) (A2780 [2]): inactive
inhibition of growth at 25 µM [30]: 34%
growth inhibition (GI) (SJ-G2): inactive
growth inhibition (GI) (SW480 [3]): inactive
growth inhibition (GI) (HT-29 [4]): inactive
growth inhibition (GI) (BE(2)-C): inactive
inhibition of growth at 25 µM (MCF7 [6]): 40%
growth inhibition (GI) (DU-145 [7]): inactive

N#C/C(=C\c1c[nH]c2ccccc12)C(=O)c1ccc[nH]1
growth inhibition (GI) (A-431 [1]): inactive
growth inhibition (GI) (NCI-H460): inactive
growth inhibition (GI) (SMA): inactive
growth inhibition (GI) (A2780 [2]): inactive
growth inhibition (GI) (MIA): inactive
growth inhibition (GI) (SJ-G2): inactive
inhibition of growth at 25 µM (SW480 [3]): 43%
growth inhibition (GI) (HT-29 [4]): inactive
inhibition of growth at 25 µM [5]: 49%
inhibition of growth at 25 µM (MCF7 [6]): 56%
growth inhibition (GI) (DU-145 [7]): inactive
